Laboratory results taken from ChEMBL document CHEMBL4190252, “Synthesis, antitumor activity and CDK1 inhibiton of new thiazole nortopsentin analogues” (Eur J Med Chem, 2017).
Activity calls are given as the source filed them. The calls are words filed in the database; no cut-off is given here.

Experiments:
[1] = tested on: SK-MEL-28; test: Growth inhibition of human SK-MEL-28 cells incubated for 48 hrs by sulforhodamine B assay; format: functional; settings: SK-MEL-28, 48 h
Procedure, shortened: (§1)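 NCI full-panel human tumour cell screen. Cells were exposed to five 10-fold dilutions from 10^-4 to 10^-8 M. GI50 is the molar concentration giving 50% inhibition of net cell growth, and a mean graph midpoint was calculated across the panel.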

[2] = tested on: M14; test: Growth inhibition of human M14 cells incubated for 48 hrs by sulforhodamine B assay; format: functional; settings: M14, 48 h
Procedure, shortened: (§2)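 NCI full panel screen: five 10-fold dilutions (10^-4–10^-8 M). GI50 is the molar concentration giving 50% inhibition of net cell growth.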

[3] = tested on: MCF7; test: Induction of apoptosis in human MCF7 cells assessed as late apoptotic cells at 2 x 10^-6 M after 72 hrs by Annexin V/propidium iodide double staining-based flow cytometry (reference value: 0%); format: functional
Procedure, shortened: (§3)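 MCF-7 cells were grown in RPMI with 10% FBS, 2 mM L-glutamine and antibiotics at 37 °C in 5% CO2. They were seeded at 2.0 x 10^5 cells/cm2 in triplicate, left to adhere overnight, then treated for 72 h; DMSO 0.1% served as vehicle. Trypsinised cells at 2.0 x 10^5/mL were stained with annexin V-FITC and PI for 15 min at room temperature in the dark. At least 1.0 x 10^4 cells were gated into viable, early apoptotic, late apoptotic and necrotic quadrants.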

[4] = tested on: IGROV-1; test: Growth inhibition of human IGROV1 cells incubated for 48 hrs by sulforhodamine B assay; format: functional; settings: IGROV-1, 48 h; procedure, shortened: as §2
[5] = tested on: EKVX; test: Growth inhibition of human EKVX cells incubated for 48 hrs by sulforhodamine B assay; format: functional; procedure, shortened: as §2
[6] = tested on: Caco-2; test: Cytotoxicity against human Caco2 cells assessed as reduction in cell survival at 25 to 100 uM after 72 hrs by MTT assay; format: cell-based; settings: caco-2, 72 h
Procedure, shortened: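 Caco-2 cells, differentiated 15 days post-confluence, seeded at 2 x 10^4 cells/well and treated 72 h with 5–100 µM compound. MTT added (5 mg/mL in FBS-free medium), 2 h at 37 °C, formazan dissolved in DMSO, absorbance at 570 nm. Viability relative to vehicle control (100%); LC50 taken from the viability-concentration plot. At least three experiments in triplicate.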

[7] = tested on: SK-OV-3; test: Growth inhibition of human SKOV3 cells incubated for 48 hrs by sulforhodamine B assay; format: functional; settings: SK-OV-3, 48 h; procedure, shortened: as §1
[8] = tested on: SF-295; test: Growth inhibition of human SF295 cells incubated for 48 hrs by sulforhodamine B assay; format: functional; settings: SF-295, 48 h; procedure, shortened: as §2
[9] = tested on: A549; test: Growth inhibition of human A549/ATCC cells incubated for 48 hrs by sulforhodamine B assay; format: functional; settings: A549, 48 h; procedure, shortened: as §2
[10] = tested on: SF-539; test: Growth inhibition of human SF539 cells incubated for 48 hrs by sulforhodamine B assay; format: functional; settings: SF-539, 48 h; procedure, shortened: as §2
[11] = tested on: SK-MEL-5; test: Growth inhibition of human SK-MEL-5 cells incubated for 48 hrs by sulforhodamine B assay; format: functional; settings: SK-MEL-5, 48 h; procedure, shortened: as §1
[12] = tested on: OVCAR-8; test: Growth inhibition of human OVCAR8 cells incubated for 48 hrs by sulforhodamine B assay; format: functional; settings: OVCAR-8, 48 h; procedure, shortened: as §2
[13] = tested on: OVCAR-3; test: Growth inhibition of human OVCAR3 cells incubated for 48 hrs by sulforhodamine B assay; format: functional; settings: OVCAR-3, 48 h; procedure, shortened: as §2
[14] = tested on: CAKI-1; test: Growth inhibition of human Caki1 cells incubated for 48 hrs by sulforhodamine B assay; format: functional; settings: CAKI-1, 48 h; procedure, shortened: as §2
[15] = tested on: NCI/ADR-RES; test: Growth inhibition of human NCI/ADR-RES cells incubated for 48 hrs by sulforhodamine B assay; format: functional; procedure, shortened: as §2
[16] = tested on: UACC-62; test: Growth inhibition of human UACC62 cells incubated for 48 hrs by sulforhodamine B assay; format: functional; settings: UACC-62, 48 h; procedure, shortened: as §1
[17] = tested on: HOP-62; test: Growth inhibition of human HOP62 cells incubated for 48 hrs by sulforhodamine B assay; format: functional; settings: HOP-62, 48 h; procedure, shortened: as §2
[18] = tested on: SK-MEL-2; test: Growth inhibition of human SK-MEL-2 cells incubated for 48 hrs by sulforhodamine B assay; format: functional; settings: SK-MEL-2, 48 h; procedure, shortened: as §1
[19] = tested on: MCF7; test: Cell cycle arrest in human MCF7 cells assessed as reduction in accumulation at G0/G1 phase at GI50 concentration after 48 hrs by propidium iodide-staining based flow cytometry; format: functional
Procedure, shortened: (§4)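 Cells were trypsinized, washed in cold PBS, and 1 x 10^6 cells stained with 20 µg/ml PI plus 200 µg/ml RNase for 30 min at room temperature in the dark. At least 1x 10^4 cells were analysed by flow cytometry. Mean±SD of three experiments in triplicate.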

[20] = tested on: RXF 393; test: Growth inhibition of human RXF393 cells incubated for 48 hrs by sulforhodamine B assay; format: functional; settings: RXF 393, 48 h; procedure, shortened: as §2
[21] = tested on: MCF7; test: Cell cycle arrest in human MCF7 cells assessed as reduction in accumulation at S phase at GI50 concentration after 48 hrs by propidium iodide-staining based flow cytometry; format: functional; procedure, shortened: as §4
[22] = tested on: MDA-MB-468; test: Growth inhibition of human MDA-MB-468 cells incubated for 48 hrs by sulforhodamine B assay; format: functional; settings: MDA-MB-468, 48 h; procedure, shortened: as §2
[23] = tested on: HT-29; test: Growth inhibition of human HT-29 cells incubated for 48 hrs by sulforhodamine B assay; format: functional; settings: HT-29, 48 h; procedure, shortened: as §2
[24] = tested on: UO-31; test: Growth inhibition of human UO31 cells incubated for 48 hrs by sulforhodamine B assay; format: functional; settings: UO-31, 48 h; procedure, shortened: as §1
[25] = tested on: HOP-92; test: Growth inhibition of human HOP92 cells incubated for 48 hrs by sulforhodamine B assay; format: functional; settings: HOP-92, 48 h; procedure, shortened: as §2
[26] = tested on: MCF7; test: Induction of apoptosis in human MCF7 cells assessed as necrotic cells at 2 x 10^-6 M after 72 hrs by Annexin V/propidium iodide double staining-based flow cytometry (reference value: 0.1%); format: functional; procedure, shortened: as §3
[27] = tested on: MDA-MB-231; test: Growth inhibition of human MDA-MB-231 cells incubated for 48 hrs by sulforhodamine B assay; format: functional; settings: MDA-MB-231, 48 h; procedure, shortened: as §2
[28] = tested on: COLO 205; test: Growth inhibition of human COLO205 cells incubated for 48 hrs by sulforhodamine B assay; format: functional; settings: COLO 205, 48 h; procedure, shortened: as §2
[29] = tested on: MCF7; test: Growth inhibition of human MCF7 cells incubated for 48 hrs by sulforhodamine B assay; format: functional; settings: MCF7, 48 h; procedure, shortened: as §2
[30] = tested on: BT-549; test: Growth inhibition of human BT549 cells incubated for 48 hrs by sulforhodamine B assay; format: functional; settings: BT-549, 48 h; procedure, shortened: as §2
[31] = tested on: PC-3; test: Growth inhibition of human PC3 cells incubated for 48 hrs by sulforhodamine B assay; format: functional; settings: PC-3, 48 h; procedure, shortened: as §2
[32] = tested on: SR; test: Growth inhibition of human SR cells incubated for 48 hrs by sulforhodamine B assay; format: functional; procedure, shortened: as §1
[33] = tested on: K562; test: Growth inhibition of human K562 cells incubated for 48 hrs by sulforhodamine B assay; format: functional; settings: K562, 48 h; procedure, shortened: as §2
[34] = tested on: ACHN; test: Growth inhibition of human ACHN cells incubated for 48 hrs by sulforhodamine B assay; format: functional; procedure, shortened: as §2
[35] = tested on: Hs-578T; test: Growth inhibition of human Hs 578T cells incubated for 48 hrs by sulforhodamine B assay; format: functional; procedure, shortened: as §2
[36] = tested on: HCC 2998; test: Growth inhibition of human HCC2998 cells incubated for 48 hrs by sulforhodamine B assay; format: functional; settings: HCC 2998, 48 h; procedure, shortened: as §2
[37] = tested on: MOLT-4; test: Growth inhibition of human MOLT4 cells incubated for 48 hrs by sulforhodamine B assay; format: functional; settings: MOLT-4, 48 h; procedure, shortened: as §2

Compound	GI50 [1]	GI50 [2]	GI50 [4]	GI50 [5]	Activity [6]	GI50 [7]	GI50 [8]	GI50 [9]	GI50 [10]	GI50 [11]	GI50 [12]	GI50 [13]	GI50 [14]	GI50 [15]	GI50 [16]	GI50 [17]	GI50 [18]	Activity [19]	GI50 [20]	Activity [21]	other results
COCCn1cc(-c2csc(-c3c[nH]c4ccccc34)n2)c2cccnc21	8.19 µM	3.22 µM	2.53 µM	2 µM	Toxic	14.8 µM	3.35 µM	7.1 µM	5.91 µM	3.22 µM	8 µM	2.94 µM	8.36 µM	1.76 µM	4.58 µM	2.82 µM	7.38 µM	Active	5.76 µM	Active	Activity [3]: 0%; GI50 [22]: 0.97 µM; GI50 [23]: 3.19 µM; GI50 [24]: 4.15 µM; GI50 [25]: 14.9 µM; Activity [26]: 0.1%; GI50 [27]: 5.05 µM; GI50 [28]: 2.66 µM; GI50 [29]: 1.74 µM; GI50 [30]: 4.45 µM; GI50 [31]: 6.81 µM; GI50 [32]: 3.02 µM; GI50 [33]: 2.8 µM; GI50 [34]: 5.6 µM; GI50 [35]: 9.14 µM; GI50 [36]: 4.08 µM
COCCn1cc(-c2nc(-c3c[nH]c4ncccc34)cs2)c2cc(OC)ccc21	7.39 µM	5.82 µM	0.55 µM	0.07 µM	Non-Toxic	3.49 µM	2.7 µM	4.41 µM	3.99 µM	5.53 µM	4.11 µM	4.66 µM	4.36 µM	3.07 µM	5.98 µM	2.12 µM	3.56 µM	Active	1.18 µM	Active	GI50 [37]: 6.02 µM; GI50 [22]: 0.03 µM; GI50 [23]: 4.31 µM; GI50 [24]: 2.31 µM; GI50 [25]: 0.99 µM; GI50 [27]: 2.02 µM; GI50 [28]: 5.03 µM; GI50 [29]: 0.05 µM; GI50 [30]: 2.38 µM; GI50 [31]: 4.22 µM; GI50 [32]: 1.28 µM; GI50 [33]: 4.79 µM; GI50 [34]: 3.08 µM; GI50 [35]: 2.07 µM; GI50 [36]: 4.81 µM
